Laboratory results taken from ChEMBL document CHEMBL2046270, “The cis-4-amino-L-proline residue as a scaffold for the synthesis of cyclic and linear endomorphin-2 analogues” (J Med Chem, 2012).

Tests used:
[1] = target: Delta-type opioid receptor (Homo sapiens, UniProt P41143); assay: Displacement of [3H]-DPDPE from human delta opioid receptor expressed in HN9.10 cells after 3 hrs by scintillation counting; assay type: cell-based
In short: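 Membranes from transfected HN9.10 cells expressing MOR or DOR, in 50 mM Tris pH 7.4 with bacitracin, bestatin, captopril, PMSF, BSA. 50 μg membrane with 10 concentrations of test compound and 1.0 nM [3H]DAMGO (MOR) or [3H]DPDPE (DOR); nonspecific with 10 μM naloxone. 25 °C, 3 h, duplicate; GF/B filtration, scintillation counting; Ki by Cheng–Prusoff.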

[2] = target: Kappa-type opioid receptor (Homo sapiens, UniProt P41145); assay: Displacement of [3H]-U69593 from human kappa opioid receptor expressed in CHO cells after 60 mins by scintillation counting; assay type: cell-based
Kappa-type opioid receptor, sequence (P41145 whole entry): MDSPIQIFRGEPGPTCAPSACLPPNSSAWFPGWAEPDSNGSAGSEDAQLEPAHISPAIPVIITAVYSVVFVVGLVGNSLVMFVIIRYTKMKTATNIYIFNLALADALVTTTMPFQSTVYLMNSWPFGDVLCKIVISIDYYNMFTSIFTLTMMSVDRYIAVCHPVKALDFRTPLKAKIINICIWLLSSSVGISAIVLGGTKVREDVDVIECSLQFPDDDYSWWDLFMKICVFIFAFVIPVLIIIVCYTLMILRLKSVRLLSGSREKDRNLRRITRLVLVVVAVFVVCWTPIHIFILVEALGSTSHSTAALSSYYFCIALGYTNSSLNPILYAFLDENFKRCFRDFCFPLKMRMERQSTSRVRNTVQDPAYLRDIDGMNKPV
In short: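 Recombinant CHO cell membranes incubated 60 min at room temperature with 3 nM [3H]U69593 and varying ligand concentrations; nonspecific binding with 10 μM naloxone. Rapid filtration, liquid scintillation counting. Ki by Cheng–Prusoff; four independent experiments, each in duplicate.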

[3] = target: Mu-type opioid receptor (Cavia porcellus) (UniProt P97266); assay: Agonist activity at mu opioid receptor in Hartley guinea pig ileum assessed as inhibition of electrically-stimulated muscle contraction at 1 uM after 3 mins; assay type: functional, tissue-based
Mu-type opioid receptor (Cavia porcellus), sequence (P97266 whole entry): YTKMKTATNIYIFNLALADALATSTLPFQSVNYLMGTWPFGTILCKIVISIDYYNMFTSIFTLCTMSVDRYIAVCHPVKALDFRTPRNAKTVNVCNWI
In short: (§1)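 Transmurally stimulated tissue (0.1 Hz; 2.0 ms pulses MVD, 0.4 ms GPI; supramaximal voltage) from male ICR mice (25−30 g) or male Hartley guinea pigs (150−400 g; ileum longitudinal muscle-myenteric plexus), in 37 °C oxygenated Krebs bicarbonate (Mg-free for MVD), tension 0.5 g MVD / 1 g GPI. Agonist in contact 3 min, then washout; percent inhibition of contraction at single concentration.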

[4] = target: Delta-type opioid receptor (Mus musculus) (UniProt P32300); assay: Agonist activity at delta opioid receptor in ICR mouse vas deferens assessed as inhibition of electrically-stimulated muscle contraction at 1 uM after 3 mins; assay type: functional, tissue-based; in short: as §1
Delta-type opioid receptor (Mus musculus), sequence (P32300 whole entry): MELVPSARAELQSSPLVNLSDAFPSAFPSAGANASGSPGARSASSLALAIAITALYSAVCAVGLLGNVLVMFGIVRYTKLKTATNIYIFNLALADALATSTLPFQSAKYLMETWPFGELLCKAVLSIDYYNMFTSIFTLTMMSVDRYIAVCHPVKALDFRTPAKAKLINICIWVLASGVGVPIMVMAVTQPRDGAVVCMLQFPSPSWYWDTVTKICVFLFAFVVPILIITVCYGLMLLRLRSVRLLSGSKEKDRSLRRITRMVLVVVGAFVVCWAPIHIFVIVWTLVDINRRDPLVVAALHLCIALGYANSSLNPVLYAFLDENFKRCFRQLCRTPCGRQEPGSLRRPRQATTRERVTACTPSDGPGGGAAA

Delta-type opioid receptor, sequence (P41143 whole entry): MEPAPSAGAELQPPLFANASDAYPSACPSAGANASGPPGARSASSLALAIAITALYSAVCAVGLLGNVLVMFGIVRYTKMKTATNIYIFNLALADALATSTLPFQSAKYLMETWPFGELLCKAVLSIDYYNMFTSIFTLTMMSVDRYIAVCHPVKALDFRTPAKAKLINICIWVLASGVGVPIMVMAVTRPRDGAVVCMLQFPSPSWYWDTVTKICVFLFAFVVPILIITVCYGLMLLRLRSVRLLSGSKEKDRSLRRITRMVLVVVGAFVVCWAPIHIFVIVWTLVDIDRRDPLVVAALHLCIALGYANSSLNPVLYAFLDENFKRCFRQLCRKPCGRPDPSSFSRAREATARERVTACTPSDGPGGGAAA

| SMILES | Ki [1] | Ki [2] | inhibition [3] [%] | inhibition [4] [%] |
| --- | --- | --- | --- | --- |
| N[C@@H](Cc1ccc(O)cc1)C(=O)N1C[C@@H]2C[C@H]1C(=O)N[C@@H](Cc1ccccc1)C(=O)N[C@@H](Cc1ccccc1)C(=O)N2 | Not Active | Not Active | 1.4 | 0 |
| Br.N[C@H]1C[C@@H](C(=O)N[C@@H](Cc2ccccc2)C(=O)N[C@@H](Cc2ccccc2)C(=O)O)N(C(=O)[C@@H](N)Cc2ccc(O)cc2)C1 |  | Not Active | 0 | 3.6 |
| Br.NC(=O)[C@H](Cc1ccccc1)NC(=O)[C@H](Cc1ccccc1)NC(=O)[C@@H]1C[C@H](N)CN1C(=O)[C@@H](N)Cc1ccc(O)cc1 | Not Active | Not Active |  | 20 |
